42 compounds from PubChem BioAssay AID743247 (Broad Institute, 2014) can be followed below.

Among all 350,000 compounds or so, about 300 (0.086%) were called active. The entries come from a sample that favours actives as a whole. Unmarked numbers belong to inactive results.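 How the source made its calls: active means mean inhibition across replicates of 30% or more, regardless of how many single replicates reach that level; inconclusive means mean under 30% yet at least half of replicates reach 30%; inactive means the rest.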

In general, inhibition refers to the drop in the measured response relative to a control, in per cent.

A short description of the experiment: inhibitors of fibronectin matrix deposition, primary screen, AH1F cells, Alexa488-fibronectin fluorescence, plate reader (AID 743247).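 Further: positive control wells lacked labelled fibronectin entirely.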 As to conditions: AH1F fibroblasts, overnight, at 12.6 µM, hits give high values. Put shortly:
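Measured by – fluorescence 485/525 nm · System – AH1F fibroblast monolayer, labelled fibronectin deposition · Amount – 10000 cells per well · Buffer or medium – serum-reduced DMEM (2% serum) · Doses – single dose, pinned · Also added – fluorescent fibronectin at 24 nM final · Schedule – 1 h cell attachment, overnight exposure to compound and label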
Regarding `CC(=O)N(C)C[C@@H]1Oc2ccc(N)cc2CC(=O)N(C)C[C@H]1C`, the inhibition was -1.05%. For the compound `COc1ccc2c3c(n(C)c2c1)[C@H](CO)NCC31CN(Cc2cc(F)ccc2F)C1`, the inhibition is -4.09%. On to `C[C@@H]1CN([C@H](C)CO)S(=O)(=O)c2ccc(C#CC3CC3)cc2O[C@H]1CN(C)C(=O)C1CCCCC1`, for which the inhibition is -1.06%. With `C/C=C/c1ccc2c(c1)O[C@H](CN(C)C(=O)Nc1ccc(OC)cc1)[C@@H](C)CN([C@H](C)CO)S2(=O)=O`, the inhibition is 9.72%. For `O=C1N[C@H](Cc2ccccc2)COCc2cn(nn2)CC[C@@H]1Cc1ccc(-c2ccccc2)cc1` the value was 7.74%; for `CC(C)NC(=O)N[C@@H]1C=C[C@@H](CC(=O)N2CCCCC2)O[C@@H]1CO`, -8.74%.

For the compound `O=C(CCN1CCN(C/C=C/c2ccccc2)CC1)Nc1ccccc1Cl`, the inhibition was 15.1%. As for `COc1ccccc1C#Cc1ccc([C@H]2[C@@H](C#N)N(C(=O)C3CCCCC3)[C@@H]2CO)cc1`, the inhibition is -2.57%. Take `CCC(=O)Nc1ccc2c(c1)C(=O)N(C)C[C@H](OC)[C@@H](C)CN(Cc1nccs1)[C@H](C)CO2`: the inhibition is 8.21%. For `O=C1CCC(=O)N[C@H](c2ccccc2)C/C=C\CCN1`, the inhibition is -1.16%. As to `Cc1ccccc1S(=O)(=O)N[C@@H]1CC[C@@H](CCNS(=O)(=O)c2cccc(F)c2)O[C@H]1CO`, the inhibition was -1.75%. As for `CC(=O)N(C)C[C@H]1Oc2ncc(C#Cc3ccc(F)cc3)cc2C(=O)N([C@H](C)CO)C[C@@H]1C`, the figure is 11.6%; as for `COC(=O)c1nc(NC(=O)c2ccccc2)n[nH]1`, 5.02%. For `NC(=O)C1(Nc2ccccc2Cl)CCCC1` the value was -0.504%; for `CC(C)NC(=O)N(C)C[C@H]1Oc2ccc(N)cc2C(=O)N(C)C[C@@H]1C`, 0.428%; for `CC(=O)NC[C@H]1[C@H](c2ccc(C3=CCCCC3)cc2)[C@@H](CO)N1C(=O)NC(C)C`, -4.24%. Take `CC(C)NC(=O)N(C)C[C@H]1Oc2ccc(N)cc2CC(=O)N(C)C[C@H]1C`: the inhibition was 3.3%. As to `COc1ccc2c3c([nH]c2c1)[C@@H](CO)N(Cc1ccccc1)CC31CCN(Cc2cncnc2)CC1`, the inhibition was -11.5%.

Consider `O=C1[C@H](Cc2ccc(C(F)(F)F)cc2)CCn2nncc2COC[C@@H]2CCCCN12`, for which the inhibition is 4.17%. For the compound `CC(=O)c1ccc(Nc2nc(C(N)c3ccccc3)cs2)cc1` (configuration not stated), the inhibition is 30.3% (active). For `Cc1cccc(S(=O)(=O)N2CC[C@@H]3[C@H]2c2cc(C#Cc4ccccc4F)ccc2N[C@@H]3CO)c1` the value was 15.8%. As for `C[C@@H]1CC=CC[C@@H](c2ccccc2)NC(=O)[C@@H](Cc2ccccc2)N(C)C(=O)c2ccccc2O1` (mixture of isomers), the inhibition is 15.9%. For `CC(C)NC(=O)Nc1cccc2c1O[C@H](CN(C)Cc1ccc3c(c1)OCO3)[C@H](C)CN([C@H](C)CO)C2=O` the value was 7.48%. For `COc1ccc(S(=O)(=O)N(C)C[C@@H]2Oc3ccc(NC(=O)Nc4cccc5ccccc45)cc3C(=O)N([C@H](C)CO)C[C@H]2C)cc1` the value was 9.82%. As for `C[C@@H]1CN(C)C(=O)c2cccc(N(C)C)c2O[C@H]1CN(C)S(C)(=O)=O`, the figure is -2.39%.

For `C[C@@H]1CN(C)C(=O)c2cc([N+](=O)[O-])ccc2O[C@@H]1CN(C)C(=O)OC(C)(C)C`, the inhibition was -15.7%.

`C[C@@H]1CCCCO[C@H](CN(C)C(=O)CCCN(C)C)[C@@H](C)CN([C@@H](C)CO)C(=O)c2cc(NC(=O)c3ccncc3)ccc2O1`: the inhibition was -3.34%. For `C/C=C/c1ccc(C2[C@H]3CNC[C@@H]2N3CC2CCOCC2)cc1` (some centres not stated) the value was 3.6%; for `CN1C(=O)c2cc(NC(=O)Cc3ccccc3)ccc2OC[C@H]2O[C@H](CC(=O)NCc3ccc(Cl)cc3)CC[C@H]21`, 1.06%. For `O=C(OCC(O)C(O)COC(=O)c1ccccc1)c1ccccc1` (configuration not stated) the value was 2.45% (active); for `CCCNC(=O)Nc1ccc2c(c1)C(=O)N(C)[C@H]1CC[C@H](CC(=O)NC3CCC3)O[C@H]1CO2`, -3.4%. On to `CO[C@@H]1CN(C)C(=O)c2cc(NC(=O)C3CC3)ccc2OC[C@H](C)N(C(=O)CN(C)C)C[C@H]1C`, for which the inhibition is -1.48%.

As for `O=C(O)C[C@H]1C=C[C@@H](NC(=O)Nc2cc(F)ccc2F)[C@@H](CO)O1`, the inhibition was -9.56%. Regarding `COc1cccc(C(=O)Nc2ccc3c(c2)OC[C@H](C)NC[C@H](C)[C@H](OC)CN(C)C3=O)c1`, the inhibition was 3.33%. For `COc1ccc2c3c(n(C)c2c1)[C@H](CO)N(Cc1ccc(F)cc1)CC31CCN(C)CC1`, the inhibition was 8.27%.

For `CC(=O)N1[C@H](CNC(=O)CN(C)C)[C@H](c2ccc(C3=CCCC3)cc2)[C@@H]1CO`, the inhibition was 13.6%. For `O=C(C1CCC1)N1CC2(C1)[C@H](c1ccccc1)[C@H](CO)N2Cc1nccs1` the value was 4.67%. For `O=C(COC(=O)c1ccccc1)Nc1ccccc1Sc1ccccc1` the value was -7.06%. Regarding `O=C(C1CCC1)N1CC(=O)N2[C@H](CO)[C@H](c3ccc(C#CCc4ccccc4)cc3)[C@@H]2C1`, the inhibition is -13.2%. As for `CCC(=O)Nc1ccc2c(c1)C(=O)N(C)C[C@@H](OC)[C@@H](C)CN(C(=O)CN(C)C)[C@@H](C)CO2`, the figure is 2.05%; as for `COc1ccccc1NC(=O)N[C@H]1CC[C@H](CCNC(=O)Cc2ccccn2)O[C@@H]1CO`, 1.21%. Regarding `C[C@@H]1CCCCO[C@H](CN(C)C(=O)c2ccccc2)[C@@H](C)CN([C@H](C)CO)C(=O)c2cc(NC(=O)c3ccccc3)ccc2O1`, the inhibition is 7%.
